{
  "source": "PubChem BioAssay AID1885",
  "about": "(Broad Institute, 2009)",
  "note": "In all, about 300,000 compounds went through this assay and about 4,400 (1.5%) were called active. What follows is part of a selection rich in actives, with near analogues and random picks from the rest. Unmarked numbers belong to inactive results.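 The calls were made as follows: active = mean inhibition across valid replicates above about 55% (limit read from the data); inconclusive = mean below that limit but half or more replicates reach it; inactive = mean below it, under half of replicates reach it.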",
  "data": [
    {"test": "inhibitors of intracellular T. cruzi growth, primary screen, luminescence, NIH3T3 host cells (AID 1885);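 also: signal also drops with host cell toxicity which is not excluded here; 0% = plate median of DMSO wells and 100% = zero luminescence signal; higher percent means less beta-gal luminescence so fewer parasites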", "settings": "T. cruzi beta-gal in NIH3T3, luminescence, 90 h; hits give high values; concentration not given here", "method_in_brief": "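Material: NIH/3T3 host cells with β-galactosidase reporter T. cruzi; Input: 5,000 host fibroblasts per well; Medium: DMEM, 2% fetal bovine serum; Compound: 50 nL DMSO compound solution per well; Schedule: 3 h host attachment, then at least 90 h co-culture; Detection: luminescent β-galactosidase signal after 60 min lysis.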", "values": [
      {"smiles": "COc1ccc(C2CC(c3ccccc3)=NN2C(=O)c2ccc(Cl)c([N+](=O)[O-])c2)cc1", "note": "(stereo not drawn)", "inhibition": "54.8% (active)"},
      {"smiles": "CCC(C(=O)NCc1ccc(OC)cc1)n1nc(C)n2c(cc3occc32)c1=O", "note": "(stereo not drawn)", "inhibition": "-2.81%"},
      {"smiles": "COC(=O)[C@]1(C)N[C@H](c2ccc(-c3ccc(Cl)c(Cl)c3)cc2)[C@@H]2C(=O)N(C)C(=O)[C@@H]21", "inhibition": "-12.4%"},
      {"smiles": "Cc1ccc(S(=O)(=O)N2CCN(C(=O)c3ccccc3-c3nc4ccccc4s3)CC2)c(C)c1", "inhibition": "-3.66%"},
      {"smiles": "CC(C)c1ccccc1OCC(O)CN(CC(O)COc1cccc2ccccc12)C(C)C", "note": "(stereo not drawn)", "inhibition": "57.2% (active)"},
      {"smiles": "CCCCCCCCCCCCN1[C@@H](CC(C)=O)c2cc(F)cc(F)c2S1(=O)=O", "inhibition": "39.5%"},
      {"smiles": "COc1ccc(-c2cc(C(F)(F)F)nc(NCc3cccnc3)n2)cc1", "inhibition": "49.2%"},
      {"smiles": "CC(C)(C)c1cc(C(=O)N/N=C/c2ccc([N+](=O)[O-])s2)n[nH]1", "inhibition": "57.6% (active)"},
      {"smiles": "Cc1cc(=O)oc2cc(OCCC[n+]3ccccc3)ccc12", "inhibition": "1.14%"},
      {"smiles": "CC(C)Cn1c(N)c(C(=O)NCc2cccs2)c2nc3ccccc3nc21", "inhibition": "59.8% (active)"},
      {"smiles": "C/C(=N\\NC(=O)Cc1ccc(Br)cc1)c1cccnc1", "inhibition": "-9.89%"},
      {"smiles": "Cc1ccc(S(=O)(=O)n2cccc2CO)cc1", "inhibition": "-12.2%"},
      {"smiles": "OCCCNc1nc(-c2ccccc2)c2cc(Cl)ccc2n1", "inhibition": "18.3%"},
      {"smiles": "CCn1c(=O)c([N+](=O)[O-])c(NCc2ccc3c(c2)OCO3)c2ccccc21", "inhibition": "24.6%"},
      {"smiles": "CCOC(=O)C1=C(C)Nc2sc(C(=O)c3ccc(Br)cc3)c(N)c2C1c1ccc(C(=O)OC)cc1", "note": "(stereo not drawn)", "inhibition": "76.1% (active)"},
      {"smiles": "Fc1ccc2c(c1)C(c1cccnc1)=NNC(c1cccs1)=N2", "inhibition": "-7.53%"},
      {"smiles": "COc1ccccc1NC(=O)C(C)OC(=O)c1ccc(-n2cnnn2)cc1", "note": "(stereo not drawn)", "inhibition": "-5.21%"},
      {"smiles": "CC(NC(=O)c1cc2cc(Cl)ccc2oc1=N)c1ccccc1", "note": "(stereo not drawn)", "inhibition": "-3.32%"},
      {"smiles": "Cc1n[nH]c(=O)c2c(NC(=O)COC(=O)c3ncc(Cl)c(Cl)c3Cl)oc(C)c12", "inhibition": "-10.3%"},
      {"smiles": "COc1ccc(NC(=O)CSc2nnc(Cc3ccccc3)c(=O)n2N)cc1", "inhibition": "-3.84%"},
      {"smiles": "O=C(CSc1ccccn1)N1CCN(S(=O)(=O)c2ccc(Cl)cc2)CC1", "inhibition": "-3.29%"},
      {"smiles": "O=C(Nc1cccc(NC(=O)c2ccco2)c1)c1cnccn1", "inhibition": "21.9%"},
      {"smiles": "CCc1ccccc1NC(=O)c1ccc2snnc2c1", "inhibition": "-10.4%"},
      {"smiles": "CCCN(CC(=O)Nc1ccccc1OC)C(=O)CCC(=O)c1ccc(F)cc1", "inhibition": "0.665%"},
      {"smiles": "COC(=O)c1cc(S(=O)(=O)N2CCN(c3cc(C)ccc3C)CC2)c[nH]1", "inhibition": "0.9%"},
      {"smiles": "COc1ccc(C(CNC(=O)c2cccc(NS(=O)(=O)c3ccc(C)c(F)c3)c2)N2CCCC2)cc1", "note": "(stereo not drawn)", "inhibition": "-13.1%"},
      {"smiles": "O=C(CCN1CCN(C/C=C/c2ccccc2)CC1)Nc1cccc(F)c1", "inhibition": "58.2% (active)"},
      {"smiles": "CCN(CC)CCn1c2c(c(SCC(=O)Nc3ccc(C(C)C)cc3)nc1=O)CCC2", "inhibition": "9.44%"},
      {"smiles": "O=C(NC(Cc1ccccc1)C(=O)N1CCCC(C(F)(F)F)C1)c1ccccc1", "note": "(stereo not drawn)", "inhibition": "-16.5%"},
      {"smiles": "CC(=O)N1CCN(CC(C)(C)NS(=O)(=O)c2ccc(C)cc2)CC1", "inhibition": "11.8%"},
      {"smiles": "CC(=O)Nc1nc2ccccc2n1Cc1ccc(C)cc1", "inhibition": "79.7% (active)"},
      {"smiles": "CC1CCCCN1S(=O)(=O)c1ccc(S(=O)(=O)N(CC(=O)Nc2ccccc2)Cc2cccs2)cc1", "note": "(stereo not drawn)", "inhibition": "57.2% (active)"},
      {"smiles": "CCn1c(SCc2ccccc2)nc2cc(OC)c(OC)cc2c1=O", "inhibition": "18.8%"},
      {"smiles": "CN(C1CCS(=O)(=O)C1)S(=O)(=O)c1ccc2ccccc2c1", "note": "(stereo not drawn)", "inhibition": "-3.79%"},
      {"smiles": "Cc1cc(C)nc(S/C=C/C(=O)c2ccccc2)n1", "inhibition": "12%"},
      {"smiles": "CC(C)C(c1nnnn1C1CCCCC1)N1CCN(C(=O)c2ccco2)CC1", "note": "(stereo not drawn)", "inhibition": "-11.6%"},
      {"smiles": "Cc1nc(N2CCOCC2)c2c(C)c(C(=O)Nc3ccc(C(F)(F)F)cc3)sc2n1", "inhibition": "68% (active)"},
      {"smiles": "COc1cc(/C=C2/SC(=S)N(Cc3ccccc3)C2=O)cc(OC)c1O", "inhibition": "-5.6%"},
      {"smiles": "CCS(=O)(=O)c1ccc(C(=O)NC)c(Cl)c1Cl", "inhibition": "-1.91%"},
      {"smiles": "COc1ccc(C2CC(=O)Oc3ccc(C(C)(C)C)cc32)cc1", "note": "(stereo not drawn)", "inhibition": "-9.82%"},
      {"smiles": "Cc1ccc(Nc2c3c(nc4ccccc24)CCC3)cc1", "inhibition": "39.2%"},
      {"smiles": "COc1ccc(CCNC(=O)CN2C(=O)COc3ccc(S(=O)(=O)N4CCCC4)cc32)cc1OC", "inhibition": "-4.6%"},
      {"smiles": "COC(=O)C(C(=O)Nc1cccc(Cl)c1C)C1CCCC1", "note": "(stereo not drawn)", "inhibition": "-20.2%"},
      {"smiles": "Brc1cnc2ccccc2c1N1CCCCC1", "inhibition": "0.276%"},
      {"smiles": "C=CCNC(=S)N/N=C/c1ccc(C)s1", "inhibition": "50.5%"},
      {"smiles": "NC(=O)c1ccccc1NC(=O)c1ccccc1F", "inhibition": "-8.84%"},
      {"smiles": "CCOC(=O)c1cnc(-n2nc(C)cc2C)nc1NNc1cc(C)nc(-c2ccccc2)n1", "inhibition": "54.9% (active)"},
      {"smiles": "CN1CCN(C(=O)c2ccccc2NC(=O)COc2ccccc2Cl)CC1", "inhibition": "-5.23%"},
      {"smiles": "Cc1c(C)n2c(SCC(=O)NC3CCCC3)nnc2[nH]c1=O", "inhibition": "-14.6%"},
      {"smiles": "COc1ccc(-c2ccc(Nc3ccc(S(=O)(=O)N4CCCC4)cc3)nn2)cc1OC", "inhibition": "14.2%"},
      {"smiles": "COc1ccccc1/C=N/Nc1nc(C)c(C(C)=O)s1", "inhibition": "6.16%"},
      {"smiles": "CC(Nc1nc(N2CCN(CCO)CC2)nc2ccccc12)c1ccccc1", "note": "(stereo not drawn)", "inhibition": "-7.35%"},
      {"smiles": "CC(=O)Nc1ccc(Nc2c3ccccc3nc3ccccc23)cc1", "inhibition": "59.7% (active)"},
      {"smiles": "Cc1cc(C(=O)N/N=C/c2ccccc2[N+](=O)[O-])c(C)o1", "inhibition": "-0.35%"},
      {"smiles": "O=C(/C=C/c1ccc(OCc2c(F)cccc2Cl)cc1)N1CCOCC1", "inhibition": "16.6%"},
      {"smiles": "S=C(Nc1cccc(Br)c1)N1CCn2cccc2C1c1cccnc1", "note": "(stereo not drawn)", "inhibition": "72.8% (active)"},
      {"smiles": "Cc1cccc(N(CC(=O)N=Nc2c(O)[nH]c3ccccc23)S(C)(=O)=O)c1C", "inhibition": "16.1%"},
      {"smiles": "Cc1nc(N2CCN(c3ccccn3)CC2)c2c(C)c(C(=O)Nc3ccc(F)c(Cl)c3)sc2n1", "inhibition": "3.99%"}
    ]}
  ]
}
